LANA-H2A inh: blockers of LANA interaction with H2A/H2B – biochemical, FP readout, HTS, primary screen | AID 2629, 2010 | Protein LANA1 (Human herpesvirus 8 type P (isolate GK18)), Q9QR71 | cell-free LANA-H2A/H2B peptide, fluorescence polarization | inhibition, % (no concentration beside the values) | 320,000 compounds, 0.6% hits; in the data active = inhibition mostly above about 10%, no sharp cut-off; inactive = mostly below about 6.7%
JMJD2C inh: inhibitors of GASC-1 histone demethylase, primary screen, biochemical, fluorescence, DELFIA europium | inhibition, % at 2.35 µM | 330,000 compounds, 0.069% hits | Lysine-specific demethylase 4C (Homo sapiens), Q9H3R0 | GST-JMJD2C(1-420) H3K9me3 demethylation;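 active = more than half of a compound's replicate wells show inhibition beyond 50%, single wells judged on their own value; inconclusive = some, but no more than half, of replicates pass 50% inhibition; inactive = no replicate passes 50% inhibition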;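 also: signal counts dimethyl H3K9 product captured on neutravidin plate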
Arr AP2 block: inhibitors of beta-arrestin/AP2 binding, primary screen, biochemical, GPCR trafficking, flow cytometry; beta-arrestin 1 C-terminal peptide binding to AP2 beta2-adaptin appendage (human); FITC-arrestin peptide / GST-AP2 beads; AP2 beta2 appendage carries R879A mutation; inhibition, % at 10 µM; 340,000 compounds, 0.31% hits;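 active = inhibition above a set limit, near 3 SD of compounds lacking own fluorescence, cut at about 54% in these data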
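System: GST-AP2 R879A bound to glutathione beads, E. coli-expressed. Also added: 50 nM FITC-arrestin peptide. Schedule: compound with beads 12 min RT, then probe 1 h RT. Signal: bead flow cytometry, FITC channel. Read-out basis: percent response.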
T cell HTS: modulators of CD8 T cell-vesicle binding, primary screen, mouse 2C CD8+ T cells, flow cytometry. 330,000 compounds, 0.068% hits. 2C CD8+ T cell-vesicle binding; active compounds read low. response (vesicle binding), % at 7 µM;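 active = response, share of CD8 T cells binding vesicles, and their 90th percentile fluorescence all below set limits, cut at about 80% in these data, passing the limit was not always enough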;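 also: values below 100% mean blocked vesicle binding to the CD8+ T cells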
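System: murine 2C transgenic CD8+ T lymphocytes; also added: QL9-loaded Drosophila micro-vesicles; times: binding 1.5 h at 37 °C; measured by: flow cytometry, PE anti-B7-1 (FL2) versus Alexa647 anti-CD8 (FL8), PFA-fixed; control set: Peptide-free naked vesicles (low) and QL9 vesicles with 0.7% DMSO vehicle (high)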
HDAC3 inhib: HDAC3 deacetylase inhibitors, primary screen, biochemical, fluorescence, cell-free homogeneous; AID 2718, 2010; inhibition, % at 8.3 µM; recombinant HDAC3, fluorogenic peptide/trypsin coupled; 320,000 compounds, 0.15% hits; Histone deacetylase 3 (Homo sapiens), O15379; in the data active = inhibition above about 26%, passing the limit was not always enough; inconclusive = no clear call, values can overlap the other calls
DSG3 Ab inh: inhibitors of pemphigus antibody binding to DSG3, primary screen, biochemical, bead-based, flow cytometry, scFv-GFP; AID 588358, 2011; DSG3-coupled beads, scFv-anti-DSG3-GFP binding; active compounds read low; binding (percent of control), % at 10 µM; 310,000 compounds, 0.48% hits;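 active = binding more than 3 SD below its plate's average and above zero; inconclusive = below that plate limit but binding exactly zero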;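 also: hits lower antibody fragment binding to DSG3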
A number is an active result; - = inactive; ? = inconclusive; . = no result given; + = active, no number; ! = not confirmed by another sample. Shown are actives, neighbours in structure and some others; about 1.6% of the full set was active somewhere.

SMILES	LANA-H2A inh	JMJD2C inh	Arr AP2 block	T cell HTS	HDAC3 inhib	DSG3 Ab inh
CCOC(=O)c1cc(-c2ccccc2)sc1NC(=O)CSc1nnc(N)s1	+	-	-	-	-	-
CCCCn1c(N)c(-c2nc3ccccc3s2)c2c([N+](=O)[O-])nn(CC)c(=O)c21	-	-	-	-	-	-
O=C(N/N=C/c1ccccc1[N+](=O)[O-])c1ccc2nc[nH]c2c1	-	-	-	-	96.3	-
Clc1cccc(Nc2nc(N3CCOCC3)nc(N3CCOCC3)n2)c1	-	-	-	-	-	47
Cc1cccc(NC(=O)[C@H](Cc2ccccc2)NC(=O)OCc2ccccc2)c1	-	-	-	-	-	-3.4
COc1cccc(C(=O)Nc2ccc(NC(C)=O)cc2)c1	41	-	-	-	-	-
CCOC(=O)c1nn(-c2ccccc2)c(=O)c2c(NC(C)=O)scc12	-	-	-	-	-	62
Cc1cccc(NC(=O)Cn2c(=O)n(CCC(=O)NC3CCCC3)c(=O)c3ccccc32)c1	-	-	-	-	-	.
O=S(=O)(NC(=S)NC1CCCCC1)c1ccccc1	10	-	-	-	-	-
CS(=O)(=O)c1cnc(-c2ccccc2)nc1Sc1ccc(F)cc1	-	-	-	-	-	63.6
Cc1ccc(NNC(=O)C(O)(c2cccc(C(F)(F)F)c2)c2cccc(C(F)(F)F)c2)cc1	-	-	-	-	40.7	-
O=C(NCCc1ccccc1)C1CCN(c2nc3ccccc3o2)CC1	14	-	-	-	-	-
CCCCN(CCCC)C(=O)c1cc(Cl)ccc1[N+](=O)[O-]	-	-	-	-	-	-27
COc1cccc(C(=O)NC2CC3CCCC(C2)N3CC(=O)Nc2ccc(N(C)C)cc2)c1 (stereo not drawn)	27	-	-	-	-	-
Cc1[nH]c2ccc(C(=O)OCC(=O)Nc3cccc(S(N)(=O)=O)c3)cc2c1C	-	-	-	-	-	.
O=C(NCCc1ccccc1)c1cc(S(=O)(=O)N2CCOCC2)ccc1F	-	?	-	-	-	.
CC(C)C(NC(=O)C1(NC(=O)OCc2ccccc2)CCCC1)C(=O)O (stereo not drawn)	.	.	-	.	.	-
O=C(CSCc1ccc(Br)cc1)Nc1ccc(S(=O)(=O)N2CCOCC2)cc1	-	-	-	-	-	-
COc1cc(NC(=S)N2CCN(C)CC2)cc(OC)c1	9.7	-	-	-	-	-
O=C(Nc1ccc(OCC(F)(F)C(F)F)cc1)c1ccncc1	.	-	-	-	.	-12.6
CNc1nnc(SCC(=O)N2c3ccccc3NC(=O)CC2C)s1 (stereo not drawn)	+	-	-	-	-	-
CC(=O)NCC1(O)CCCC(C)C1 (stereo not drawn)	19.3	-	-	-	-	-
CCc1ccccc1NC(=O)CN(C)C(=O)c1cccc(S(=O)(=O)N2CCCCCC2)c1	-	-	-	-	-	-
O=C(NCCOc1ccccc1Cl)c1ccc2c(c1)S(=O)(=O)c1cc(Cl)ccc1C2=O	-	-	-	-	-	-
CCOC(=O)N1CCC(n2c(SCC(=O)c3ccccc3)nc3ccsc3c2=O)CC1	-	-	-	-	-	85
CC(C)c1cc(=O)[nH]c(N2CCN(Cc3ccc4c(c3)OCO4)CC2)n1	-	-	-	-	-	-
O=C(Cn1nc(-c2cccc(Cl)c2)ccc1=O)NCC1COCCO1 (stereo not drawn)	.	-	-	-	.	-

From PubChem
